Assay results as given in ChEMBL document CHEMBL1926551, “Design, synthesis and in vitro evaluation of novel chroman-4-one, chroman, and 2H-chromene derivatives as human rhinovirus capsid-binding inhibitors” (Bioorg Med Chem, 2011).
Activity calls are given as the source filed them. The rule behind the calls is not given here.

Experiments:
[1] = Cytotoxicity against human HeLa cells after 3 days by XTT based ELISA reader; assay type: cell-based; details: read-out: TC50
Method in brief: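 HeLa cells seeded at 2 × 10^3 cells/well in growth medium (MEM, 8% FCS) with twofold compound dilutions from the maximum soluble concentration, triplicate wells. Matched ethanol controls were run. Plates were held 3 days at 37 °C, 5% CO2, then XTT was added (final 0.15 mg/mL) for 4 h.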

[2] = Therapeutic index, ratio of TC50 for human HeLa cells to IC50 for Human rhinovirus 14 infected in human HeLa cells; assay type: cell-based; details: read-out: TI
Method in brief: (§1)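 Therapeutic index calculated as HeLa TC50 (XTT, 3 days) divided by the plaque-reduction IC50 for the respective serotype.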

rhinovirus A1B [3] = assay: Antiviral activity against Human rhinovirus 1B infected in human HeLa cells assessed as inhibition of virus induced-plaque formation after 3 days by neutral red-based plaque reduction assay; assay type: functional, organism-based; details: Rhinovirus A, 72 h
Method in brief: (§2)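 HeLa (Ohio) monolayers infected with virus giving about 100 plaques/well and adsorbed 1 h at 33 °C. The inoculum was removed and cells were overlaid with plaque medium ± fourfold compound dilutions, starting from the maximum non-cytotoxic concentration (MNTC). After 3 days at 33 °C, cells were stained with neutral red (0.2 mg/mL in PBS, pH 7.4) and plaques counted, triplicate wells.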

rhinovirus B14 [4] = assay: Antiviral activity against Human rhinovirus 14 infected in human HeLa cells assessed as inhibition of virus induced-plaque formation after 3 days by neutral red-based plaque reduction assay; assay type: functional, organism-based; details: Rhinovirus B, 72 h
Method in brief: as §2, with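 “wells. IC50 came from % plaque reduction vs log dose; where 50% was not reached, % inhibition at the MNTC was reported.” for “wells.”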

[5] = Therapeutic index, ratio of TC50 for human HeLa cells to IC50 for Human rhinovirus 1B infected in human HeLa cells; assay type: cell-based; details: read-out: TI; method in brief: as §1
[6] = Cytotoxicity against human HeLa cells after 3 days by microscopic analysis; assay type: cell-based; details: read-out: MNCC
Method in brief: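 HeLa cells exposed to twofold compound dilutions for 3 days at 37 °C and morphology scored microscopically on day 3. The MNTC is the highest concentration leaving morphology and viability unchanged in 100% of cells.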

rhinovirus B14 [7] = assay: Antiviral activity against Human rhinovirus 14 infected in human HeLa cells assessed as inhibition of virus induced-plaque formation at 25 uM after 3 days by neutral red-based plaque reduction assay; assay type: functional; details: Rhinovirus B, 72 h; method in brief: as §2
rhinovirus A1B [8] = assay: Antiviral activity against Human rhinovirus 1B infected in human HeLa cells assessed as reduction of viral yield at 42 uM treated together with viral inoculum after 10 hrs by neutral red-based plaque reduction assay; assay type: functional; details: Rhinovirus A
Method in brief: (§3)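 One-step growth: confluent HeLa monolayers infected with HRV 1B at MOI 5. Virus bound 1 h at 4 °C, then washed thrice with cold PBS; cultures were incubated at 33 °C to 10 h p.i. 42 µM compound was present either during binding only or throughout binding plus replication. Cultures were freeze-thawed three times, clarified, and yield titrated by plaque assay on HeLa.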

rhinovirus A1B [9] = assay: Antiviral activity against Human rhinovirus 1B infected in human HeLa cells assessed as reduction of viral yield at 42 uM treated 6 hrs after viral adsorption measured after 10 hrs by neutral red-based plaque reduction assay; assay type: functional; details: Rhinovirus A
rhinovirus A1B [10] = assay: Antiviral activity against Human rhinovirus 1B infected in human HeLa cells assessed as reduction of viral yield at 42 uM treated 4 hrs after viral adsorption measured after 10 hrs by neutral red-based plaque reduction assay; assay type: functional; details: Rhinovirus A
rhinovirus A1B [11] = assay: Antiviral activity against Human rhinovirus 1B infected in human HeLa cells assessed as reduction of viral yield at 42 uM treated at the end of viral adsorption measured after 10 hrs by neutral red-based plaque reduction assay; assay type: functional, organism-based; details: TDE = time-dependent effect
rhinovirus A1B [12] = assay: Antiviral activity against Human rhinovirus 1B infected in human HeLa cells assessed as reduction of viral yield at 42 uM treated 15 mins after viral adsorption measured after 10 hrs by neutral red-based plaque reduction assay; assay type: functional; details: Rhinovirus A
rhinovirus A1B [13] = assay: Antiviral activity against Human rhinovirus 1B infected in human HeLa cells assessed as reduction of viral yield at 42 uM treated during viral adsorption measured after 10 hrs by neutral red-based plaque reduction assay; assay type: functional; details: Rhinovirus A; method in brief: as §3
rhinovirus A1B [14] = assay: Antiviral activity against Human rhinovirus 1B infected in human HeLa cells assessed as reduction of viral yield at 42 uM treated 30 mins after viral adsorption measured after 10 hrs by neutral red-based plaque reduction assay; assay type: functional; details: Rhinovirus A
rhinovirus A1B [15] = assay: Antiviral activity against Human rhinovirus 1B assessed as reduction in infectivity titers at 42 uM after 1 hr using HeLa cell monolayers by plaque assay (reference value: 5.33 * 10^6 PFU/mL); assay type: functional
Method in brief: (§4)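 HRV 1B suspension at high titre incubated ± 42 µM compound for 1 h at 33 °C. It was then serially diluted 10-fold to reach non-inhibitory free compound levels, and infectivity was titrated by plaque assay on HeLa monolayers.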

rhinovirus A1B [16] = assay: Antiviral activity against Human rhinovirus 1B in human HeLa cell monolayers assessed as reduction of viral infectivity at 42 uM at 56 degC pre-treated for 1 hr before thermal treatment measured after 20 mins by plaque assay (reference value: 2.9 log PFU/mL); assay type: functional
rhinovirus B14 [17] = assay: Antiviral activity against Human rhinovirus 14 infected in human HeLa cells assessed as inhibition of virus induced-plaque formation at 12.5 uM after 3 days by neutral red-based plaque reduction assay; assay type: functional; details: Rhinovirus B, 72 h
Method in brief: as §2, with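 “wells. IC50 came from % plaque reduction vs log dose; where 50% was not reached, % inhibition at the MNTC was reported.” for “wells.”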

rhinovirus A1B [18] = assay: Antiviral activity against Human rhinovirus 1B infected in human HeLa cells assessed as reduction of viral yield at 42 uM treated at the end of viral adsorption followed by washout after 6 hrs measured after 10 hrs by neutral red-based plaque reduction assay; assay type: functional; details: Rhinovirus A
rhinovirus A1B [19] = assay: Antiviral activity against Human rhinovirus 1B infected in human HeLa cells assessed as reduction of viral yield at 42 uM treated 2 hrs after viral adsorption measured after 10 hrs by neutral red-based plaque reduction assay; assay type: functional; details: Rhinovirus A
rhinovirus A1B [20] = assay: Antiviral activity against Human rhinovirus 1B in human HeLa cell monolayers assessed as reduction of viral infectivity at 42 uM at pH 5 pre-treated for 1 hr before mild acid treatment measured after 30 mins by plaque assay (reference value: 3.8 log PFU/mL); assay type: functional
rhinovirus A1B [21] = assay: Antiviral activity against Human rhinovirus 1B infected in human HeLa cells measured after dilution; assay type: functional, organism-based; method in brief: as §4
rhinovirus A1B [22] = assay: Antiviral activity against Human rhinovirus 1B infected in human HeLa cells assessed as reduction of viral yield at 42 uM treated 60 mins after viral adsorption measured after 10 hrs by neutral red-based plaque reduction assay; assay type: functional; details: Rhinovirus A
rhinovirus A1B [23] = assay: Antiviral activity against Human rhinovirus 1B infected in human HeLa cells assessed as reduction of viral yield at 42 uM treated at the end of viral adsorption followed by washout after 30 mins to 1 hr measured after 10 hrs by neutral red-based plaque reduction assay; assay type: functional; details: Rhinovirus A
rhinovirus A1B [24] = assay: Antiviral activity against Human rhinovirus 1B infected in human HeLa cells assessed as reduction of viral yield at 42 uM at 4 degC treated immediately after viral adsorption after 1 hr by neutral red-based plaque reduction assay; assay type: functional, organism-based
rhinovirus A1B [25] = assay: Antiviral activity against Human rhinovirus 1B infected in human HeLa cells assessed as reduction of viral yield at 42 uM treated 45 mins after viral adsorption measured after 10 hrs by neutral red-based plaque reduction assay; assay type: functional; details: Rhinovirus A
rhinovirus A1B [26] = assay: Antiviral activity against Human rhinovirus 1B infected in human HeLa cells assessed as reduction of viral yield at 42 uM treated before viral adsorption measured after 10 hrs by neutral red-based plaque reduction assay; assay type: functional; details: Rhinovirus A
[27] = Ratio of IC50 for Human rhinovirus 1B to IC50 for Human rhinovirus 14; assay type: functional

| Structure (SMILES) | CC50 at 72 h [1] | selectivity ratio [2] | IC50 (rhinovirus A1B [3]) | IC50 (rhinovirus B14 [4]) | selectivity ratio [5] | MNTC at 72 h [6] | other results |
| --- | --- | --- | --- | --- | --- | --- | --- |
| O=C1/C(=C/C=C/c2ccccc2)COc2ccc(F)cc21 | 50 µM | 2.94 | 4.98 µM | 17 µM | 10 | 25 µM |  |
| Clc1ccc(/C=C/C=C2\COc3ccccc3C2)cc1 | 50 µM | 8.31 | 1.39 µM | 6.02 µM | 36 | 25 µM |  |
| C(/C=C/c1ccccc1)=C1/COc2ccccc2C1 | 100 µM | 2.1 | 0.99 µM | 47.6 µM | 101 | 50 µM |  |
| Clc1ccc(C/C=C/C2=Cc3ccccc3OC2)cc1 | 100 µM | 2.22 | 3.61 µM | 45.1 µM | 27.7 | 50 µM |  |
| O=C1/C(=C/C=C/c2ccc(Cl)cc2)COc2ccccc21 | 50 µM |  | 2.54 µM |  | 19.7 | 25 µM | inhibition at 25 µM (rhinovirus B14 [7]): 17.1% |
| C1=C(/C=C/Cc2ccccc2)COc2ccccc21 | 75 µM | 6.76 | 13.6 µM | 11.1 µM | 5.52 | 50 µM |  |
| Clc1ccc2c(c1)C=C(/C=C/Cc1ccccc1)CO2 | 25 µM |  | 0.42 µM |  | 59.5 | 12.5 µM | inhibition at 42 µM (rhinovirus A1B [8]): 88.5%; inhibition at 42 µM (rhinovirus A1B [9]): 1%; inhibition at 42 µM (rhinovirus A1B [10]): 12%; inhibition (rhinovirus A1B [11]): tde; inhibition at 42 µM (rhinovirus A1B [12]): > 80%; inhibition at 42 µM (rhinovirus A1B [13]): 16%; inhibition at 42 µM (rhinovirus A1B [14]): > 80%; PFU/ml (rhinovirus A1B [15]): 5110000; log10PFU/ml (rhinovirus A1B [16]): 1.8; inhibition at 12.5 µM (rhinovirus B14 [17]): 23%; inhibition at 42 µM (rhinovirus A1B [18]): 93%; inhibition at 42 µM (rhinovirus A1B [19]): 31%; log10PFU/ml (rhinovirus A1B [20]): 2.8; Activity (rhinovirus A1B [21]): inactive; inhibition at 42 µM (rhinovirus A1B [22]): > 80%; inhibition at 42 µM (rhinovirus A1B [23]): 35%; inhibition (rhinovirus A1B [24]): Active; inhibition at 42 µM (rhinovirus A1B [25]): > 80%; inhibition at 42 µM (rhinovirus A1B [26]): 6% |
| Clc1ccc(/C=C/C=C2\COc3ccc(Cl)cc3C2)cc1 | 25 µM | 3.02 | 11.5 µM | 8.27 µM | 2.18 | 12.5 µM |  |
| O=C1/C(=C/C=C/c2ccc(Cl)cc2)COc2ccc(Cl)cc21 | 25 µM | 17.6 | 3.35 µM | 1.42 µM | 7.46 | 12.5 µM | Ratio IC50 [27]: 2 |
| Clc1ccc2c(c1)C/C(=C/C=C/c1ccccc1)CO2 | 50 µM |  | 2.79 µM |  | 17.9 | 25 µM | inhibition at 25 µM (rhinovirus B14 [7]): 30.3% |
| O=C1/C(=C/C=C/c2ccccc2)COc2ccccc21 | 25 µM |  | 0.85 µM |  | 29.4 | 12.5 µM | inhibition at 12.5 µM (rhinovirus B14 [17]): 7.2% |
| O=C1/C(=C/C#Cc2ccccc2)COc2ccccc21 | 50 µM | 2.5 | 9.3 µM | 20 µM | 5.38 | 25 µM |  |
| O=C1/C(=C/C=C/c2ccccc2)COc2ccc(Cl)cc21 | 50 µM |  | 0.99 µM |  | 50.5 | 25 µM | inhibition at 25 µM (rhinovirus B14 [7]): 48.6% |
| O=C1/C(=C/C#Cc2ccccc2)COc2ccc(Cl)cc21 | 75 µM | 2.47 | 7.89 µM | 30.4 µM | 9.51 | 50 µM |  |
| Clc1ccc(C/C=C/C2=Cc3cc(Cl)ccc3OC2)cc1 | 100 µM |  | 9.73 µM |  | 10.3 | 25 µM | inhibition at 25 µM (rhinovirus B14 [7]): 27% |
| Fc1ccc2c(c1)C/C(=C/C=C/c1ccccc1)CO2 | 75 µM | 2.05 | 5.57 µM | 36.5 µM | 13.5 | 50 µM |  |
